Assay [1] deals with High affinity 3',5'-cyclic-AMP phosphodiesterase 7A (Homo sapiens, UniProt Q13946). The assay is described as follows: Inhibition of human recombinant PDE7A1 expressed in baculovirus infected insect Sf21 cells after 30 mins by scintillation proximity assay. The procedure, abridged: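 Full-length human recombinant PDE7A1 produced in baculovirus-infected Sf21 cells. SPA read-out with [3H]-cAMP at 20 nM in 80 mM Tris/10 mM MgSO4, pH 7.4. Reaction run 30 min at 37 °C before bead addition and scintillation counting. Background measured without enzyme. IC50 derived.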
Chain of High affinity 3',5'-cyclic-AMP phosphodiesterase 7A (Q13946 whole entry): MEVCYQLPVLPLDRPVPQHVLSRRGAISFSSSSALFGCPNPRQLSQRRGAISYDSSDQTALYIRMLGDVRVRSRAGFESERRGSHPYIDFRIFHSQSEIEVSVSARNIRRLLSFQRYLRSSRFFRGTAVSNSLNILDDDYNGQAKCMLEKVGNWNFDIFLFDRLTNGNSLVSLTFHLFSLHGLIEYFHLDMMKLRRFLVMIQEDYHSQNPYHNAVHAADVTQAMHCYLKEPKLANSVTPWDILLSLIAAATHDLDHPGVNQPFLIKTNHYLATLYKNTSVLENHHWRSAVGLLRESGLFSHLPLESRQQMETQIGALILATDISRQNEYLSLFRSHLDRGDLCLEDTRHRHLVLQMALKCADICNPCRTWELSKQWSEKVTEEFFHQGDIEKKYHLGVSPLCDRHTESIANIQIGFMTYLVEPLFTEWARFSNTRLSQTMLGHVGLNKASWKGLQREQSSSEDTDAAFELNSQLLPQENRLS
For orientation: SPA uses beads or plates that emit light when radiolabelled molecules are held near them.

The target in assay [2] is 3',5'-cyclic-AMP phosphodiesterase 4A (Homo sapiens, UniProt P27815). The assay is described as follows: Inhibition of human recombinant PDE4A4 expressed in baculovirus infected insect Sf21 cells after 30 mins by scintillation proximity assay. The essentials: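 Full-length human recombinant enzyme expressed in baculovirus-infected Sf21 cells. Scintillation proximity assay with 500 nM [3H]-cAMP substrate in 80 mM Tris/10 mM MgSO4, pH 7.4. Incubated 30 min at 37 °C, then SPA beads added and plates counted. Background taken in presence of 10 µM rolipram. IC50 reported.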
Chain of 3',5'-cyclic-AMP phosphodiesterase 4A (P27815 whole entry): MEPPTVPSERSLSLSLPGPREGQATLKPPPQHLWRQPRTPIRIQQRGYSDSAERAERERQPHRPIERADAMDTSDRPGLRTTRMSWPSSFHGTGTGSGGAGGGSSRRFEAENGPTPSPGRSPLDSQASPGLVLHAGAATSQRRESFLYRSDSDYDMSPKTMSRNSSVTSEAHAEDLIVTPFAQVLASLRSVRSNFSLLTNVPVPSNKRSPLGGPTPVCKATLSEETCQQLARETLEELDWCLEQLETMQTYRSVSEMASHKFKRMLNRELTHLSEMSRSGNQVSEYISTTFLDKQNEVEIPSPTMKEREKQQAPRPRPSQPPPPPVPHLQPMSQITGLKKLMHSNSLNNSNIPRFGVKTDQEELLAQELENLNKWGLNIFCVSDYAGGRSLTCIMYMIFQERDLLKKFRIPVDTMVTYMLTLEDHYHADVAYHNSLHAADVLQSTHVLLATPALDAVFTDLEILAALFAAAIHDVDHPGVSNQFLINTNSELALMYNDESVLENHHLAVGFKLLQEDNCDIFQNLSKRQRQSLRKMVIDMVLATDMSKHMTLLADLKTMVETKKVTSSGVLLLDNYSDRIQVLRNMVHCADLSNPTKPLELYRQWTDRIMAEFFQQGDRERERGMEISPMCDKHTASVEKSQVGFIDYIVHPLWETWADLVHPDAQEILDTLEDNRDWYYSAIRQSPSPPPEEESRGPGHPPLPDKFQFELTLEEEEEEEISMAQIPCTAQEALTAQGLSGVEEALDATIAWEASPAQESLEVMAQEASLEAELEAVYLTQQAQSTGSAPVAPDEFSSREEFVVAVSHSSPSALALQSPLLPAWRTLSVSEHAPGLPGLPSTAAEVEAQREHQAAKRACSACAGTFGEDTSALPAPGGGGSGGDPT

The next assay is filed under the species Homo sapiens. The assay is described as follows: Selectivity ratio of IC50 for human recombinant PDE4A4 to IC50 for human recombinant PDE7A1. The essentials:
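Ratio of IC50 values for the two enzymes. PDE4A4 run at 500 nM [3H]-cAMP with a 10 µM rolipram background; PDE7A1 run at 20 nM [3H]-cAMP with a no-enzyme background. Both used full-length human enzymes from Sf21 cells, 30 min at 37 °C, pH 7.4 Tris/MgSO4, SPA read-out.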

In assay [3] the target is Dual specificity calcium/calmodulin-dependent 3',5'-cyclic nucleotide phosphodiesterase 1B (Homo sapiens, UniProt Q01064). The assay is described as follows: Inhibition of human recombinant PDE1B.
Chain of Dual specificity calcium/calmodulin-dependent 3',5'-cyclic nucleotide phosphodiesterase 1B (Q01064 whole entry): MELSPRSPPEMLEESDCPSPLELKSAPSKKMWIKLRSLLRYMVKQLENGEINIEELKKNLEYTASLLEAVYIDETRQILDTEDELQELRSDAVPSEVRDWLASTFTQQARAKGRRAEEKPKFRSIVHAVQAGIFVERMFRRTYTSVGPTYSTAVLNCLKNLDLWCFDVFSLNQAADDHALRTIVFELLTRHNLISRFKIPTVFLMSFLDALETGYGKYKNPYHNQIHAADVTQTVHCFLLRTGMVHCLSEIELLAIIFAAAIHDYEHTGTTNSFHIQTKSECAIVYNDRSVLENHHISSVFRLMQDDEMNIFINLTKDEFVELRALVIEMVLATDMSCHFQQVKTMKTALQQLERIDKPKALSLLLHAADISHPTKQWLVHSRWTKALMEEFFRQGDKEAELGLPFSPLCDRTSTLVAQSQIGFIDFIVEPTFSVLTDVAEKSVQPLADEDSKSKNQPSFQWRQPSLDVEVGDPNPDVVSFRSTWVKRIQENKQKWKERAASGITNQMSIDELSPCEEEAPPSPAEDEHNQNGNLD
Assay [4] concerns the target cGMP-dependent 3',5'-cyclic phosphodiesterase (Homo sapiens, UniProt O00408). The assay is described as follows: Inhibition of human recombinant PDE2A.
In assay [5] the target is cGMP-inhibited 3',5'-cyclic phosphodiesterase 3A (Homo sapiens, UniProt Q14432). The assay is described as follows: Inhibition of human recombinant PDE3A.
The target in assay [6] is cGMP-specific 3',5'-cyclic phosphodiesterase (Homo sapiens, UniProt O76074). The assay is described as follows: Inhibition of human recombinant PDE5A.
The target of assay [7] is High affinity cAMP-specific and IBMX-insensitive 3',5'-cyclic phosphodiesterase 8A (Homo sapiens, UniProt O60658). The assay is described as follows: Inhibition of human recombinant PDE8A.
In assay [8] the target is High affinity cGMP-specific 3',5'-cyclic phosphodiesterase 9A (Homo sapiens, UniProt O76083). The assay is described as follows: Inhibition of human recombinant PDE9A.
Assay [9] has as its target cAMP and cAMP-inhibited cGMP 3',5'-cyclic phosphodiesterase 10A (Homo sapiens, UniProt Q9Y233). The assay is described as follows: Inhibition of human recombinant PDE10A.
The target of assay [10] is Dual 3',5'-cyclic-AMP and -GMP phosphodiesterase 11A (Homo sapiens, UniProt Q9HCR9). The assay is described as follows: Inhibition of human recombinant PDE11A.
Chain of Dual 3',5'-cyclic-AMP and -GMP phosphodiesterase 11A (Q9HCR9 whole entry): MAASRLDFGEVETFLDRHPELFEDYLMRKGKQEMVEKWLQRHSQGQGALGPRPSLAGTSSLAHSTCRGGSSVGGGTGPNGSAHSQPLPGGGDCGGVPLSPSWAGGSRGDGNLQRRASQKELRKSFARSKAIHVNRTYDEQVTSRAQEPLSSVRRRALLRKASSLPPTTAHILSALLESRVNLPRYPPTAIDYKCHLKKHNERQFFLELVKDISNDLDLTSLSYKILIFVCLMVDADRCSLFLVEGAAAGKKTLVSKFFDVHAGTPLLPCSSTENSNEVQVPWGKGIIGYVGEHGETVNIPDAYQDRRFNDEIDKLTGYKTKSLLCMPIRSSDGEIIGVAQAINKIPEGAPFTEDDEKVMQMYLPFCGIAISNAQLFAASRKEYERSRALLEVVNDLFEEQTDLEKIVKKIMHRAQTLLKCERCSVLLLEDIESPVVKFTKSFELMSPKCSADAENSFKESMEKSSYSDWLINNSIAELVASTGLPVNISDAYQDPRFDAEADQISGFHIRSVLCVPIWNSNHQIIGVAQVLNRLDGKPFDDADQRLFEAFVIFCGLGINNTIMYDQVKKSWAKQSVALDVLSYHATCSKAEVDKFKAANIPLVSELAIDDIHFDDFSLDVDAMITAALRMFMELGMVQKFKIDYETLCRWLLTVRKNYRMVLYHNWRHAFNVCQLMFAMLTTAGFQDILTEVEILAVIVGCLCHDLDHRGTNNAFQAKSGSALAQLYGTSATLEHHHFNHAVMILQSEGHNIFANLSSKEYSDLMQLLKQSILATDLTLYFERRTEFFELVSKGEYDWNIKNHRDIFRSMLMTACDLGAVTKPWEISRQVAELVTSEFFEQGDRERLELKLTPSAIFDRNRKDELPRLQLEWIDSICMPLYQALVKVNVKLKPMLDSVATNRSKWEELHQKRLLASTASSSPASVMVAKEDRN
Assay [11] is described as follows: Inhibition of bovine PDE6. Further details: species or system Bos taurus.

SMILES strings stand for the structures. Where only a bound is given, the exact number is not on record here.

Chain of cAMP and cAMP-inhibited cGMP 3',5'-cyclic phosphodiesterase 10A (Q9Y233 whole entry): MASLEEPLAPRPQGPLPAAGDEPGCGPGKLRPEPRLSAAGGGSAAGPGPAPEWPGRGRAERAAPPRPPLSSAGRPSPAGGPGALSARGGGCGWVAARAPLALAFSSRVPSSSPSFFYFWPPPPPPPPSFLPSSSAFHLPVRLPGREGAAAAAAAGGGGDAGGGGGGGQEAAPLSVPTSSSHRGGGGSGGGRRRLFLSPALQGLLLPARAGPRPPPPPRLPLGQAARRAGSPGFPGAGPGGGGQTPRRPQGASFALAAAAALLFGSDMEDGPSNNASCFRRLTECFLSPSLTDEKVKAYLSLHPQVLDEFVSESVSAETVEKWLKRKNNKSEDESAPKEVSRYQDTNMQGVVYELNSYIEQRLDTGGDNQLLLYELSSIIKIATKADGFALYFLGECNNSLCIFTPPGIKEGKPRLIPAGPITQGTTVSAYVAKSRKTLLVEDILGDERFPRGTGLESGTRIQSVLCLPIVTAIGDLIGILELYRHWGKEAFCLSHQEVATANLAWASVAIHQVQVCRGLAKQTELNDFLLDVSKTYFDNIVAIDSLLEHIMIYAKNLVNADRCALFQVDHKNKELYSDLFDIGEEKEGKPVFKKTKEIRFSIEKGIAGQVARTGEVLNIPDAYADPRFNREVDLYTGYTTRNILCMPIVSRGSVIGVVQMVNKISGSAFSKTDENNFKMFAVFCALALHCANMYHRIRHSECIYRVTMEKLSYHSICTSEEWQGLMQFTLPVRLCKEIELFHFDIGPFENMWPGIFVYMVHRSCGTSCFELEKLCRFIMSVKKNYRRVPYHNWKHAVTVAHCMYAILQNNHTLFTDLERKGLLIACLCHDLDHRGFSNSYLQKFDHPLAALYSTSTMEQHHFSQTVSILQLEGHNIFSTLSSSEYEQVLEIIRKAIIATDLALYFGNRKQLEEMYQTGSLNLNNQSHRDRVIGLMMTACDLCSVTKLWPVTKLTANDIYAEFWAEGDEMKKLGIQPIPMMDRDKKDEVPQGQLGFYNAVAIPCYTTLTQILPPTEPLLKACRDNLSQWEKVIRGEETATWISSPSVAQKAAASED
Chain of cGMP-dependent 3',5'-cyclic phosphodiesterase (O00408 whole entry): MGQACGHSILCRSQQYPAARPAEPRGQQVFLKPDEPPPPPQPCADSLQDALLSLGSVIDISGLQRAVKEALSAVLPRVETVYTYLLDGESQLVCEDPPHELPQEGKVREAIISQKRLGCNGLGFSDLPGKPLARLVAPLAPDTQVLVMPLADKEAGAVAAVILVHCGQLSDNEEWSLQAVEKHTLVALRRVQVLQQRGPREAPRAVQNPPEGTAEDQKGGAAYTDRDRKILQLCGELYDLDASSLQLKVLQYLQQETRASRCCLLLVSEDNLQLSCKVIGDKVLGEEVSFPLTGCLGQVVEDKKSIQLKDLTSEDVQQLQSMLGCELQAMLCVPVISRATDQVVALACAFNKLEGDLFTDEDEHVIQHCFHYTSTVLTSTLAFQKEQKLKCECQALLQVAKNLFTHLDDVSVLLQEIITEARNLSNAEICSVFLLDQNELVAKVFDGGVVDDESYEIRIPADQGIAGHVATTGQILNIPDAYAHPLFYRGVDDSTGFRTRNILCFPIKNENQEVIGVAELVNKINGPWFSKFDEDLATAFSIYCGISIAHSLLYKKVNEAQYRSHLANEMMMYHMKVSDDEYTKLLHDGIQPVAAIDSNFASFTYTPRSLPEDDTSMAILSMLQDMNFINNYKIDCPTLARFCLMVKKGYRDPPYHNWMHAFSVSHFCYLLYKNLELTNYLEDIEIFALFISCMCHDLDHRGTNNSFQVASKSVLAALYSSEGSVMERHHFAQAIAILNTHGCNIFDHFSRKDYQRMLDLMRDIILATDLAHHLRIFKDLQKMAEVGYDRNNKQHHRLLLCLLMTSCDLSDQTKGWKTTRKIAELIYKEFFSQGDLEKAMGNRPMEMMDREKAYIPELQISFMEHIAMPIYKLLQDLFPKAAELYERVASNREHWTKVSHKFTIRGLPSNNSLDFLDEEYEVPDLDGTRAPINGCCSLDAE

Regarding `CC(=O)Nc1ccc(NC(=O)c2cn(Cc3c(F)cccc3Cl)c3ccc(=O)[nH]c3c2=O)cc1`, the figures for the IC50 in [1] and in [2] were 17 nM and 362 nM, respectively. Also, the Ratio IC50 in the assay filed under Homo sapiens came to 6.

For the compound `CS(=O)(=O)c1cccc(NC(=O)c2cn(Cc3c(F)cccc3Cl)c3ccc(=O)[nH]c3c2=O)c1`, the results for the IC50 in assay [1] and in [2] were 59 nM and 1420 nM, respectively. For the same compound, the Ratio IC50 in the assay listed under Homo sapiens is 24.

In the case of `CN(C)c1ccc(NC(=O)c2cn(Cc3c(F)cccc3Cl)c3ccc(=O)[nH]c3c2=O)cc1`, the IC50 (as a rule, the concentration needed to halve the response being measured) in [1] came out at 39 nM; in [2] it was 402 nM. The Ratio IC50 in the assay listed under Homo sapiens was found to be 6.

As for `NC(=O)c1cccc(NC(=O)c2cn(Cc3c(F)cccc3Cl)c3ccc(=O)[nH]c3c2=O)c1`, the IC50 in assay [1] turned out to be 44 nM; in assay [2], 580 nM. For the same compound, the Ratio IC50 in the assay filed under Homo sapiens was determined as 6.

On to `CS(=O)(=O)c1ccc(NC(=O)c2cn(Cc3c(F)cccc3Cl)c3ccc(=O)[nH]c3c2=O)cc1`, for which the results for the IC50 in assay [1] and in assay [2] were 12 nM and 73 nM, respectively. In addition, the Ratio IC50 in the assay filed under Homo sapiens came out at 6.

With `CCN(CC)c1ccc(NC(=O)c2cn(Cc3c(F)cccc3Cl)c3ccc(=O)[nH]c3c2=O)cc1`, the IC50 was 60 nM in assay [1]; above 5000 nM in assay [2]; above 5000 nM in assay [3]; above 5000 nM in [4]; above 5000 nM in [5]; above 5000 nM in assay [6]. The IC50 in assay [7], in [8], in [9], in [10] and in [11] was above 5000 nM throughout. For the same compound, the Ratio IC50 in the assay filed under Homo sapiens is above 83.

With `O=C(Nc1ccc(N2CCOCC2)cc1)c1cn(Cc2c(F)cccc2Cl)c2ccc(=O)[nH]c2c1=O`, the IC50 is 13 nM in assay [1]; above 1000 nM in assay [2]; above 1000 nM in assay [3]; above 1000 nM in assay [4]; above 1000 nM in assay [5]; above 1000 nM in assay [6]. The IC50 in [7], in [8], in [9], in [10] and in [11] was above 1000 nM in each case. Besides, the Ratio IC50 in the assay listed under Homo sapiens is above 77.

As to `NC(=O)c1ccc(NC(=O)c2cn(Cc3c(F)cccc3Cl)c3ccc(=O)[nH]c3c2=O)cc1`, the values for the IC50 in [1] and in assay [2] were 10 nM and 90 nM, respectively. The Ratio IC50 in the assay listed under Homo sapiens is 6.

(Values after ChEMBL document CHEMBL1909601, “Synthesis and structure-activity relationship studies of dihydronaphthyridinediones as a novel structural class of potent and selective PDE7 inhibitors” (Bioorg Med Chem Lett, 2011).)
